{"data": "Measurements gathered from unrelated publications", "target": "Aurora kinase A (AURKA, Homo sapiens, UniProt O14965)", "One construct used (O14965 1-403)": "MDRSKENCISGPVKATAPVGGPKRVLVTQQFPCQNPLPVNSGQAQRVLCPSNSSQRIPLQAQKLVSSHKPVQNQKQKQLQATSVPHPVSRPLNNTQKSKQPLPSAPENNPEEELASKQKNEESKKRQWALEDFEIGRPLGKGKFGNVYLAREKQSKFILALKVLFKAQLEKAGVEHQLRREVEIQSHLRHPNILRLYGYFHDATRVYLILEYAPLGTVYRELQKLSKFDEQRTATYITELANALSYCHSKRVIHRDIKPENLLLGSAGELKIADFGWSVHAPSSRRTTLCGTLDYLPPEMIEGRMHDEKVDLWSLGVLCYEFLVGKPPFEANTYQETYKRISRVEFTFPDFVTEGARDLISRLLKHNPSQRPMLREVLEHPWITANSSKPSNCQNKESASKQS", "note": "Each line is one published result; the experiments were not run side by side."}
{"Compound": "CN1CCN(C(=O)c2ccc(NC(=O)Nc3ccc(N(C)c4ccnc(Nc5ccc(CS(C)(=O)=O)cc5)n4)cc3)cc2)CC1", "assay": "binding, competition with immobilised ligand", "conditions": "1 µM", "quantity": "remaining binding", "result": "0%"}
{"Compound": "COc1ccc2oc(-c3ccc4nc(N)oc4c3)c/c(=N\\c3ccccc3NC(=O)CCN)c2c1", "assay": "binding", "conditions": "1 µM", "quantity": "remaining binding", "result": "98%"}
{"Compound": "CC(=O)ON=C1C=CC(=C(C#N)c2ccccc2)C=C1", "assay": "enzyme activity, inhibitor, ADP detection", "conditions": "20 µM", "quantity": "activity vs control", "result": "66%"}
{"Compound": "C[C@H]1CC[C@H](n2c3cnccc3c3cnc(Nc4ccc5c(n4)CCN(C(=O)CO)C5)nc32)CC1", "assay": "cell-free assay, competition with immobilised ligand", "conditions": "1 µM", "quantity": "remaining binding", "result": "100%"}
{"Compound": "C=CC(=O)N1CCC[C@@H](n2nc(-c3ccc(Oc4ccccc4)cc3)c3c(N)ncnc32)C1", "assay": "enzyme activity, inhibitor", "conditions": "1 µM", "quantity": "inhibition", "result": "5%"}
{"Compound": "N#Cc1ccc(NC(=O)Nc2ccccc2)cc1", "assay": "cell-free assay, competition with immobilised ligand", "conditions": "25 µM", "quantity": "remaining binding", "result": "80%"}
{"Compound": "C1=C/COCc2cc(ccc2OCCN2CCCC2)Nc2nccc(n2)-c2cccc(c2)COC/1", "assay": "binding", "conditions": "0.1 µM", "quantity": "remaining binding", "result": "81%"}
{"Compound": "C=CC(=O)N1CCC([C@@H]2CCNc3c(C(N)=O)c(-c4ccc(Oc5ccccc5)cc4)nn32)CC1", "assay": "enzyme activity, inhibitor", "conditions": "1 µM", "quantity": "inhibition", "result": "1%"}
{"Compound": "C#Cc1cc(-c2cc(Nc3nc(N[C@@H](C)c4ccc(F)cn4)ncc3Cl)n[nH]2)ccc1C=O", "assay": "enzyme activity, inhibitor", "conditions": "0.2 µM", "quantity": "inhibition", "result": "82%"}
{"Compound": "CCCCC(=O)Nc1ccc(-c2ccc3ncn(CCC)c(=O)c3c2)cn1", "assay": "binding, competition with immobilised ligand", "conditions": "0.5 µM", "quantity": "remaining binding", "result": "100%"}
